ChEMBL document CHEMBL1148798, “High-efficacy 5-HT1A agonists for antidepressant treatment: a renewed opportunity” (J Med Chem, 2007)

Key:
[1] = biological target: T1, 5-hydroxytryptamine receptor 1A (Rattus norvegicus, UniProt P19327); experiment: Binding affinity to 5HT1A receptor in rat cortex membrane; type: cell membranes
T1 sequence (P19327 whole entry): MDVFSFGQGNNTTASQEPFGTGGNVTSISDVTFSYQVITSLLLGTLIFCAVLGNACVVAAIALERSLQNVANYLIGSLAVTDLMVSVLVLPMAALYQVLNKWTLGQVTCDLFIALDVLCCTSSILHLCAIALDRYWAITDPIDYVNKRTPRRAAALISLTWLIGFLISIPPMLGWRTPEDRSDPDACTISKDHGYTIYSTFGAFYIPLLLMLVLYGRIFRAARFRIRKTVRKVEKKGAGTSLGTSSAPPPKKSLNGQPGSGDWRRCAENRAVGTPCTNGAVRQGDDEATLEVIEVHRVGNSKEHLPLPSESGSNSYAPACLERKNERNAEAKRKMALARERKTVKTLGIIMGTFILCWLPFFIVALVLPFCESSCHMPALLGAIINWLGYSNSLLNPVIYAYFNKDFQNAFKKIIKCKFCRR

[2] = biological target: T2, 5-hydroxytryptamine receptor 1A (Homo sapiens, UniProt P08908); experiment: Agonist activity at human 5HT1A receptor expressed in C6 cells assessed as stimulation of [35S]GTPgammaS binding; type: functional, cell-based
T2 sequence (P08908 whole entry): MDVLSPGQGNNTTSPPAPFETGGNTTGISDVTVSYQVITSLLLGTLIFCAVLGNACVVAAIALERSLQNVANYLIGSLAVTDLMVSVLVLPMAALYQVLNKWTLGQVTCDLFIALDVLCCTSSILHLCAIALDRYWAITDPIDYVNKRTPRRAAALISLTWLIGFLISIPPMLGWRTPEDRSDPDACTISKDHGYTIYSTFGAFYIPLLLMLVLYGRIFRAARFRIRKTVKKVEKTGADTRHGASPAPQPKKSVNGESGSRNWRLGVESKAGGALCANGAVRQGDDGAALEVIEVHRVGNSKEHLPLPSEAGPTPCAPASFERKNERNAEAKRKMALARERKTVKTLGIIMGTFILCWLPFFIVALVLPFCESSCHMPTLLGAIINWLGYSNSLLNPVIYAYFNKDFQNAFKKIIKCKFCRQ

[3] = biological target: T3, 5-hydroxytryptamine receptor 1A (Homo sapiens) (UniProt P08908); experiment: Agonist activity at human 5HT1A receptor expressed in C6 cells assessed as stimulation of [35S]GTP-gamma-S binding relative to 5-hydroxytryptamine; type: functional, cell-based
T3 sequence (whole entry): T2 sequence (P08908 whole entry)
Method in brief: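 Membranes from C6-glial cells expressing h5-HT1A, diluted 20-fold in 20 mM HEPES with 30 µM GDP, 100 mM NaCl, 3 mM MgCl2, 0.2 mM ascorbic acid (16-38 µg protein). Compound preincubated 30 min at 25 °C, then 500 pM [35S]GTPγS added. Six concentrations tested. Nonspecific binding with 10 µM GTPγS.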

[4] = system: Rattus norvegicus; experiment: Antidepressant like activity in orally dosed rat after 60 mins by forced swimming test; type: functional; conditions: po, 1 h
Method in brief: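 Porsolt-type test in rats: 15 min swim in a cylinder with 17 cm water at 25 °C, then 5 min retest 24 h later. Immobility scored blind. Vehicle po after session 1. Compound or vehicle po (10 mL/kg) 1 h before retest, n = 5-12 per dose, doses 0.01-40 mg/kg. Responders had immobility <138 s. […] MSD by Kruskal-Wallis then Dunn's test.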

[5] = species: Rattus norvegicus; experiment: Ratio of ED50 for flat body posture induction in rat to ED50 for forepaw treading induction in rat
[6] = Bioavailability in orally dosed rat; type: ADME, organism-based; conditions: in vivo, po
[7] = Lipophilicity, log D of the compound; type: physicochemical; conditions: octanol/water
[8] = Dissociation constant, pKa of the compound; type: physicochemical
[9] = system: Rattus norvegicus; experiment: Induction of flat body posture in orally dosed rat as after 60 mins; type: functional; conditions: po, 1 h
Method in brief: (§1)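 Compounds given po in H2O (10 mL/kg) to rats, five per dose, doses as free base. Forepaw treading sampled in 10 s per rat repeated 10 times over 10 min at 55-65 min. Present if uninterrupted for ≥3 s, responder if score ≥1. Flat body posture scored if present the whole period. […] Ratio is FBP ED50/FPT ED50.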

[10] = system: Rattus norvegicus; experiment: Induction of forepaw treading in orally dosed rat after 60 mins; type: functional; conditions: po, 1 h; method in brief: as §1
[11] = Bioavailability in dog; type: ADME, organism-based, Canis lupus familiaris; conditions: in vivo
[12] = Bioavailability in rat; type: ADME, organism-based; conditions: in vivo

SMILES: Cc1ccc(CNCC2(F)CCN(C(=O)c3ccc(F)c(Cl)c3)CC2)nn1
- Ki [1]: 5.62 nM
- EC50 [2]: 7940 nM
- Emax [3]: 89.7%

SMILES: COC(=O)c1cnc(CNCC2(F)CCN(C(=O)c3ccc(F)c(Cl)c3)CC2)nc1
- Ki [1]: 219 nM

SMILES: CCc1cnc(CNCC2(F)CCN(C(=O)c3ccc(F)c(Cl)c3)CC2)nc1
- Ki [1]: 56.2 nM

SMILES: O=C(c1ccc(F)c(Cl)c1)N1CCC(F)(CNCc2nccc(-c3ccco3)n2)CC1
- Ki [1]: 0.427 nM
- ED50 [4]: > 2.5 mg/kg
- EC50 [2]: 10 nM
- Emax [3]: 79%

SMILES: O=C(O)c1ccc(CNCC2(F)CCN(C(=O)c3ccc(F)c(Cl)c3)CC2)nc1
- Ki [1]: > 10000 nM

SMILES: O=C(c1ccc(F)c(Cl)c1)N1CCC(F)(CNCc2ncc(CO)cn2)CC1
- Ki [1]: 117 nM

SMILES: CNc1nc(CNCC2(F)CCN(C(=O)c3ccc(F)c(Cl)c3)CC2)ncc1C
- Ki [1]: 1.74 nM
- EC50 [2]: 85.1 nM
- Emax [3]: 64.1%

SMILES: O=C(c1ccc(F)c(Cl)c1)N1CCC(F)(CNCc2ncccn2)CC1
- Ki [1]: 95.5 nM

SMILES: Cc1cnc(CNCC2(F)CCN(C(=O)c3ccc(F)c(Cl)c3)CC2)nc1
- Ratio [5]: 5.5
- bioavailability [6]: > 80%
- logD [7]: 1.5
- Ki [1]: 2.24 nM
- pKa [8]: 6.7
- ED50 [4]: 0.05 mg/kg
- EC50 [2]: 389 nM
- Emax [3]: 70.3%
- ED50 [9]: 8.3 mg/kg
- ED50 [10]: 1.5 mg/kg

SMILES: O=C(c1ccc(F)c(Cl)c1)N1CCC(F)(CNCc2ccc(Cl)cn2)CC1
- Ratio [5]: 1.3
- Ki [1]: 0.692 nM
- EC50 [2]: 69.2 nM
- Emax [3]: 80.4%
- ED50 [9]: 4.9 mg/kg
- ED50 [10]: 3.8 mg/kg

SMILES: O=C(c1ccc(F)c(Cl)c1)N1CCC(F)(CNCc2ccc(C(F)F)cn2)CC1
- Ratio [5]: 1.7
- Ki [1]: 3.8 nM
- EC50 [2]: 240 nM
- Emax [3]: 96.4%
- ED50 [9]: 4.2 mg/kg
- ED50 [10]: 2.5 mg/kg

SMILES: CNc1ccnc(CNCC2(F)CCN(C(=O)c3ccc(F)c(Cl)c3)CC2)n1
- Ki [1]: 4.79 nM
- EC50 [2]: 309 nM
- Emax [3]: 58.8%

SMILES: O=C(c1ccc(F)c(Cl)c1)N1CCC(F)(CNCc2ccc(CO)cn2)CC1
- Ki [1]: 7.41 nM
- EC50 [2]: 2040 nM
- Emax [3]: 80%

SMILES: CNc1nc(CNCC2(F)CCN(C(=O)c3ccc(F)c(Cl)c3)CC2)ncc1Cl
- Ki [1]: 0.741 nM
- ED50 [4]: 0.32 mg/kg
- EC50 [2]: 42.7 nM
- Emax [3]: 71.8%

SMILES: O=C(c1ccc(F)c(Cl)c1)N1CCC(F)(CNCc2ccc(CF)cn2)CC1
- Ratio [5]: 2.6
- Ki [1]: 1.2 nM
- ED50 [4]: 0.17 mg/kg
- EC50 [2]: 229 nM
- Emax [3]: 61%
- ED50 [9]: 16 mg/kg
- ED50 [10]: 6.1 mg/kg

SMILES: Cc1cnc(CNCC2(F)CCN(C(=O)c3ccc(F)c(Cl)c3)CC2)cn1
- Ki [1]: 66.1 nM

SMILES: Cc1ccc(CNCC2(F)CCN(C(=O)c3ccc(F)c(Cl)c3)CC2)nc1 [BEFIRADOL]
- logD [7]: 2.6
- bioavailability [11]: > 70%
- pKa [8]: 6.4
- bioavailability [12]: > 70%
- ED50 [4]: 0.06 mg/kg
- ED50 [9]: 1.4 mg/kg
- ED50 [10]: 0.38 mg/kg

SMILES: O=C(c1ccc(F)c(Cl)c1)N1CCC(F)(CNCc2ncc(Cl)cn2)CC1
- Ki [1]: 3.39 nM
- ED50 [4]: 0.03 mg/kg
- EC50 [2]: 155 nM
- Emax [3]: 76%

SMILES: CC(=O)Nc1cccc(N2CCN(CCCCNS(=O)(=O)CC3CCCCC3)CC2)c1 [NALUZOTAN]
- Ki [1]: 30.2 nM
- ED50 [4]: > 40 mg/kg
- EC50 [2]: 93.3 nM
- Emax [3]: 6.6%
- ED50 [9]: > 40 mg/kg
- ED50 [10]: > 40 mg/kg

SMILES: CCCN(CCC)C1CCc2cccc(O)c2C1 (stereo unspecified) [8-OH-DPAT]
- ED50 [4]: 0.75 mg/kg
- Emax [3]: 35.9%
- ED50 [9]: > 40 mg/kg
- ED50 [10]: 40 mg/kg

SMILES: COc1ccnc(CNCC2(F)CCN(C(=O)c3ccc(F)c(Cl)c3)CC2)n1
- Ki [1]: 6.46 nM
- EC50 [2]: 447 nM
- Emax [3]: 75.5%

SMILES: CN(C)c1ccnc(CNCC2(F)CCN(C(=O)c3ccc(F)c(Cl)c3)CC2)n1
- Ki [1]: 2.29 nM
- EC50 [2]: 89.1 nM
- Emax [3]: 63.4%

SMILES: O=C(c1ccc(F)c(Cl)c1)N1CCC(F)(CNCc2ncc(C(F)F)cn2)CC1
- Ki [1]: 25.1 nM
- EC50 [2]: 3630 nM
- Emax [3]: 82.5%

SMILES: O=c1[nH]c2ccccc2n1CCN1CCN(c2cccc(C(F)(F)F)c2)CC1 [FLIBANSERIN]
- Ki [1]: 11.7 nM
- ED50 [4]: > 320 mg/kg
- EC50 [2]: 631 nM
- Emax [3]: 72%
- ED50 [9]: 20 mg/kg
- ED50 [10]: > 40 mg/kg
